We go through 1 compound from ChEMBL document CHEMBL3120069, “Chemical genetics-based discovery of indole derivatives as HCV NS5B polymerase inhibitors” (Eur J Med Chem, 2014).

The structures appear in SMILES notation.

For data set [1], the system named is Hepatitis C virus. Nature of the data set: Antiviral activity against Hepatitis C virus JFH-1 J6 genotype 2a infected in human Huh7.5 cells assessed as time required for reducing viral RNA level by half at 10 uM by luciferase reporter gene assay. In kind it is functional, organism-based. As to conditions: Hepacivirus hominis, subtype 2a JFH1 J6, Huh-7. Put shortly: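 Rluc-J6/JFH1 RNA-transfected Huh7.5 cells given 10 µM compound; renilla luciferase and cell viability measured at 24, 48, 72 h. T1/2 for halving replication taken from the time-response curve.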

Data set [2] has as its system Hepatitis C virus. In words: Antiviral activity against Hepatitis C virus Con1 Bart79I genotype 1b infected in human Huh7.5 cells assessed as inhibition of NS5A S2204I mutant synthesis at 10 uM by Western blot analysis. As to conditions: Hepacivirus hominis, subtype 1b Con1 Bart79I, Huh-7, TDE = time-dependent effect. In kind it is functional, organism-based. Put shortly: (§1)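 Bart79I replicon Huh7.5 cells, 1.5×10⁵/well, treated with DMSO or compound. Dose series for 5 days (120 h), or 10 M for 24, 48, 72 h. Lysed in RIPA with protease inhibitors and protein quantified by Bradford. NS5A and β-actin measured by Western blot, with NS5A normalized to β-actin. EC50 and T1/2 taken from response curves.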

A short description of data set [3]: Inhibition of recombinant HCV N-terminal hexahistidine-tagged NS5B Cdelta21 RdRp expressed in Escherichia coli assessed as incorporation of [alpha-32P]-UTP in RNA after 2 hrs by autoradiographic analysis. Also noted: species or system Hepacivirus hominis. Put shortly: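 N-terminal His6-tagged recombinant HCV NS5B from E. coli, primer-dependent elongation with poly(A) template (1 µg) and oligo(U)20 (10 pmol). Buffer: 50 mM Tris-HCl pH 7.5, 50 mM NaCl, 100 mM K glutamate, 2 mM MgCl2, 1 mM DTT, RNase inhibitor, UTP plus [α-³²P]UTP. Increasing compound concentrations; IC50 from dose-response curve.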

The nature of data set [4]: Selectivity index, ratio of CC50 for human Huh7.5 cells to EC50 for Hepatitis C virus JFH-1 J6 genotype 2a infected in human Huh7.5 cells. In kind it is toxicity, cell-based, Huh-7. As to conditions: read-out: Ratio CC50/EC50.
In data set [5] the test system is Hepatitis C virus. Nature of the data set: Antiviral activity against Hepatitis C virus Con1 Bart79I genotype 1b expressing YFP infected in human Huh7.5 cells assessed as time required for reducing viral core level by half at 10 uM by FACS analysis. In kind it is functional, organism-based. Particulars: Hepacivirus hominis, subtype 1b Con1 Bart79I, Huh-7, in the assay text read “viral NS5A-YFP level” for “viral core level”. Summed up:
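Huh7.5 cells stably carrying Bart79I-YFP subgenomic replicon (G418 750 mg/ml selection), exposed to compound at 10 µM; cells harvested at 24, 48, 72 h, washed, resuspended in PBS, NS5A-YFP-positive cell percentage read by FACS. T1/2 taken from the time-response curve.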

Data set [6] has as its system Hepatitis C virus. In words: Antiviral activity against Hepatitis C virus Con1 Bart79I genotype 1b expressing YFP infected in human Huh7.5 cells assessed as NS5A S2204I mutant synthesis at 2 uM after 120 hrs by FACS analysis (reference value: 66%). In kind it is functional, Hepacivirus hominis, subtype 1b Con1 Bart79I, Huh-7. Summed up:
(§2)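 Huh7.5 cells stably carrying Bart79I-YFP subgenomic replicon (G418 selection), treated with DMSO or compound. Dose series over 5 days (120 h), or 10 M with sampling at 24, 48, 72 h. Cells washed, resuspended in PBS, and NS5A-YFP-positive cells counted by FACS. EC50 and T1/2 taken from response curves.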
A general note: Flow cytometry measures light scatter and fluorescence of single cells or particles in a stream.

Data set [7] in a line: Selectivity ratio of EC50 for Hepatitis C virus JFH-1 J6 genotype 2a to EC50 for Hepatitis C virus Con1 Bart79I genotype 1b expressing NS5A S2204I mutant. In kind it is functional.
In data set [8] the test system is Hepatitis C virus. Nature of the data set: Antiviral activity against Hepatitis C virus Con1 Bart79I genotype 1b infected in human Huh7.5 cells assessed as inhibition of NS5A S2204I mutant synthesis after 120 hrs by Western blot analysis. In kind it is functional, organism-based. As to conditions: subtype 1b Con1 Bart79I. Summed up: as §1
For orientation: In western blotting, separated proteins are transferred to a membrane and probed.

The subject of data set [9] is Hepatitis C virus. Nature of the data set: Antiviral activity against Hepatitis C virus Con1 Bart79I genotype 1b expressing NS5A S2204I mutant infected in human Huh7.5 cells assessed as inhibition of viral RNA replication after 72 hrs by real time qRT-PCR analysis. In kind it is functional, organism-based. As to conditions: subtype 1b Con1 Bart79I. Summed up:
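Huh7.5 cells stably carrying Bart79I genotype 1b subgenomic replicon (G418 750 mg/ml selection, 3 weeks), 3×10⁵ cells/well with DMSO or compound. Dose series over 72 h, or 10 M for increasing periods. Viral and host GAPDH RNA measured by real-time qRT-PCR. EC50 and T1/2 taken from response curves of triplicate experiments.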
Background: In qPCR the cycle at which signal appears reflects the starting amount.

For data set [10], the system named is Hepatitis C virus. In words: Antiviral activity against Hepatitis C virus Con1 Bart79I genotype 1b infected in human Huh7.5 cells assessed as time required for reducing NS5A S2204I mutant level by half at 10 uM by Western blot analysis. In kind it is functional, organism-based. As to conditions: Hepacivirus hominis, subtype 1b Con1 Bart79I, Huh-7. Summed up:
as §1

Data set [11] concerns Hepatitis C virus. In words: Antiviral activity against Hepatitis C virus JFH-1 J6 genotype 2a infected in human Huh7.5 cells assessed as inhibition of viral RNA replication after 72 hrs by real time qRT-PCR analysis. In kind it is functional, organism-based.
Data set [12] relates to Hepatitis C virus. Nature of the data set: Antiviral activity against Hepatitis C virus Con1 Bart79I genotype 1b expressing YFP infected in human Huh7.5 cells assessed as NS5A S2204I mutant synthesis at 10 uM after 24 hrs by FACS analysis (reference value: 52.2%). In kind it is functional, Hepacivirus hominis, subtype 1b Con1 Bart79I, Huh-7. Put shortly: as §2
For data set [13], the system named is Hepatitis C virus. In words: Antiviral activity against Hepatitis C virus Con1 Bart79I genotype 1b expressing YFP infected in human Huh7.5 cells assessed as inhibition of NS5A S2204I mutant synthesis after 120 hrs by FACS analysis. In kind it is functional, organism-based. Particulars: subtype 1b Con1 Bart79I. Summed up:
as §2

A short description of data set [14]: Ratio of antiviral activity against Hepatitis C virus Con1 Bart79I genotype 1b expressing NS5A S2204I mutant infected in human Huh7.5 cells assessed as time required for reducing viral RNA level by half to antiviral activity against Hepatitis C virus JFH-1 J6 genotype 2a infected in human Huh7.5 cells assessed as time required for reducing viral RNA level by half. In kind it is functional, Huh-7.

The test system of data set [15] is Hepatitis C virus. Nature of the data set: Antiviral activity against Hepatitis C virus Con1 Bart79I genotype 1b expressing YFP infected in human Huh7.5 cells assessed as NS5A S2204I mutant synthesis at 5 uM after 120 hrs by FACS analysis (reference value: 66%). In kind it is functional, Hepacivirus hominis, subtype 1b Con1 Bart79I, Huh-7. Put shortly:
as §2

The subject of data set [16] is Hepatitis C virus. In words: Antiviral activity against Hepatitis C virus JFH-1 J6 genotype 2a infected in human Huh7.5 cells assessed as inhibition of viral RNA replication after 72 hrs by luciferase reporter gene assay. Particulars: subtype 2a JFH1 J6, Huh-7, 72 h. In kind it is functional, organism-based, Hepacivirus hominis.
Data set [17] concerns Hepatitis C virus. Nature of the data set: Antiviral activity against Hepatitis C virus Con1 Bart79I genotype 1b expressing YFP infected in human Huh7.5 cells assessed as NS5A S2204I mutant synthesis at 10 uM after 48 hrs by FACS analysis (reference value: 52.2%). In kind it is functional, Hepacivirus hominis, subtype 1b Con1 Bart79I, Huh-7. Summed up:
as §2

The subject of data set [18] is Hepatitis C virus. Nature of the data set: Antiviral activity against Hepatitis C virus Con1 Bart79I genotype 1b expressing YFP/NS5A S2204I mutant infected in human Huh7.5 cells assessed as inhibition of viral RNA replication after 72 hrs by real time qRT-PCR analysis. As to conditions: subtype 1b Con1 Bart79I, Huh-7, 72 h.

One may read the IC50 as the concentration at which inhibition is half-maximal. A word on the EC50: it is the midpoint of the concentration-response curve. A word on the EC90: it is the concentration needed for an effect of 90%.

In the case of `C/C(=C\c1c[nH]c2ccc(C#N)cc12)C(=O)Nc1ccc(C(C)(C)C)cc1`, the T1/2 was 16.4 h in data set [1], 31.8 h in data set [5] and 31.7 h in [10]. The inhibition entry in data set [2] was “tde”; in data set [8] (Hepacivirus hominis, Huh-7), “Dose-dependent effect”; in data set [9] (Hepacivirus hominis, Huh-7), “Dose-dependent effect”; in data set [11] (Hepacivirus hominis, subtype 2a JFH1 J6, Huh-7), “Dose-dependent effect”; in data set [13] (Hepacivirus hominis, Huh-7) it was “Dose-dependent effect”. In data set [3], the IC50 was found to be 0.292 µM. In data set [4], the selectivity ratio turned out to be 56.9. Besides, the Activity in data set [6] was 4.2%; in data set [12], 32.2%; in data set [15], 0.7%; in data set [17] it was 11.8%. The “Ratio EC50” value in data set [7] is recorded as 3.2. Moreover, the EC50 in data set [8] (Huh-7, 120 h) was determined as 2.5 µM; in data set [9] (Huh-7, 72 h) it was 0.6 µM; in data set [11] (subtype 2a JFH1 J6, Huh-7, 72 h), 1.9 µM; in data set [13] (Huh-7, 120 h) it was 1.03 µM; in data set [16], 1.1 µM; in [18], 4.77 µM. In data set [14], the Ratio is recorded as 1.8. The EC90 in data set [16] worked out at 2.1 µM.
